{
  "source": "paper PMC5079820",
  "about": "(Bioorganic & medicinal chemistry, 2016)",
  "key": {"[1]": {"system": "MCF-10A mammary epithelial cells", "assay": "Cytotoxicity assay", "format": "cell-based", "details": "24 h, MTT"}, "MST1R (RON)": {"target": "MST1R (RON) (Homo sapiens, UniProt Q04912)", "sequence (Q04912 25-1400)": "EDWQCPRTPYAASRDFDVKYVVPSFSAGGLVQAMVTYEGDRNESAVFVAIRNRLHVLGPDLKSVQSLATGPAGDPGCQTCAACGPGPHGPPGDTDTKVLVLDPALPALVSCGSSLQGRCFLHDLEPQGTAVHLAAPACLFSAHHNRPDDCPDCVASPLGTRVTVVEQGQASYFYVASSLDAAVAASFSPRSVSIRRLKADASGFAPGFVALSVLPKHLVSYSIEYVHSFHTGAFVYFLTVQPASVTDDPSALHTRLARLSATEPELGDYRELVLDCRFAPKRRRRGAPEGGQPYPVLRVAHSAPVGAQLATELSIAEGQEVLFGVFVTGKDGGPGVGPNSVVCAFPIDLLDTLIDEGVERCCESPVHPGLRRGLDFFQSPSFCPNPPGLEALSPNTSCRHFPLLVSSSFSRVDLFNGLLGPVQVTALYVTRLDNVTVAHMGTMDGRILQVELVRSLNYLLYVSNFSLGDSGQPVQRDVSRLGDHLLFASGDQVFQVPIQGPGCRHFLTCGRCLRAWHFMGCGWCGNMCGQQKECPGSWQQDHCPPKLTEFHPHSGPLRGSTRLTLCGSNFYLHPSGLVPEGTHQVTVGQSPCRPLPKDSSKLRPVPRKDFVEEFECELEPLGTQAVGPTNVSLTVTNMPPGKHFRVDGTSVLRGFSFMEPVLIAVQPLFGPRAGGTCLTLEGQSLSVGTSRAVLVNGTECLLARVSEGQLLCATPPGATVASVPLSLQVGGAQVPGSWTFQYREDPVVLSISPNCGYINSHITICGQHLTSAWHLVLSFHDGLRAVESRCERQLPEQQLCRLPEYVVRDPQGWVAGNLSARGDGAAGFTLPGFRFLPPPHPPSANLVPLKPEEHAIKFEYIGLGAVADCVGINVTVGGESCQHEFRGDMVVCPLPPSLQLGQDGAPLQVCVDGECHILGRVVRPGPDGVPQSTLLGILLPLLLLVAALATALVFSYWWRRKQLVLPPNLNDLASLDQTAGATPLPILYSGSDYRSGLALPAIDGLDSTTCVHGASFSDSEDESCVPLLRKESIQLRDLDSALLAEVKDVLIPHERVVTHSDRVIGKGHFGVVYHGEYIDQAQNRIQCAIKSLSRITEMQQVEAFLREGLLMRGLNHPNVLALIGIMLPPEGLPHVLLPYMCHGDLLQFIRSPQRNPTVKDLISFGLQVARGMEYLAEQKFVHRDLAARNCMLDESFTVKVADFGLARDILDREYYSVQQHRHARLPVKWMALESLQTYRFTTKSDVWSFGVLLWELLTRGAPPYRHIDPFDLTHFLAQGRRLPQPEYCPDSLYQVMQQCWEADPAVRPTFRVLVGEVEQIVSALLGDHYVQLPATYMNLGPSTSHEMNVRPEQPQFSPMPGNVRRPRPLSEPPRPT", "assay": "SelectScreen kinase profiling, MST1R", "format": "biochemical", "details": "read-out: Mean % inhibition at 10 μM, MST1R (RON), 10 μM", "procedure,_shortened": "(§1)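 Test compound was screened at a single 10 μM concentration through an outsourced kinase selectivity panel (SelectScreen). Percent inhibition of each kinase was determined by time-resolved FRET assay.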"}, "MDA-MB-231 cells": {"system": "MDA-MB-231 cells", "assay": "Lactate dehydrogenase", "format": "cell-based", "details": "MDA-MB-231, effective anticancer concentrations, 24 h", "procedure,_shortened": "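MDA-MB-231 cells were seeded at 3 × 10^4 cells/well and allowed to attach, then exposed to test compound in medium with 5% FBS for 24 h at 37 °C, 5% CO2. Controls: Triton X-100 wells (maximum release) and […], in triplicate. Supernatant was incubated with NAD+/lactic acid/INT/diaphorase for 30 min at rt, and A490 was read. % cytotoxicity was calculated relative to spontaneous and maximum release.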"}, "[2]": {"system": "MDA-MB-231/GFP tumor cells", "assay": "Breast cancer xenograft in athymic nude mice", "format": "in vivo", "details": "10 mg/kg i.p., 3X/week, throughout the study", "procedure,_shortened": "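Female athymic nude mice (5–6 weeks old) received 1 × 10^6 MDA-MB-231/GFP cells in RPMI-1640 into the mammary fat pad. At about 50 mm3 (day 10), mice were randomized, 5 per group. Test compound was dissolved as a DMSO stock, diluted in sterile PBS with 0.1% Tween 80, and given i.p. at 10 mg/kg three times weekly. Controls got the same vehicle volume. Body weight was monitored regularly.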"}, "ABL1": {"target": "ABL1 (Homo sapiens, UniProt P00519)", "sequence (P00519 whole entry)": "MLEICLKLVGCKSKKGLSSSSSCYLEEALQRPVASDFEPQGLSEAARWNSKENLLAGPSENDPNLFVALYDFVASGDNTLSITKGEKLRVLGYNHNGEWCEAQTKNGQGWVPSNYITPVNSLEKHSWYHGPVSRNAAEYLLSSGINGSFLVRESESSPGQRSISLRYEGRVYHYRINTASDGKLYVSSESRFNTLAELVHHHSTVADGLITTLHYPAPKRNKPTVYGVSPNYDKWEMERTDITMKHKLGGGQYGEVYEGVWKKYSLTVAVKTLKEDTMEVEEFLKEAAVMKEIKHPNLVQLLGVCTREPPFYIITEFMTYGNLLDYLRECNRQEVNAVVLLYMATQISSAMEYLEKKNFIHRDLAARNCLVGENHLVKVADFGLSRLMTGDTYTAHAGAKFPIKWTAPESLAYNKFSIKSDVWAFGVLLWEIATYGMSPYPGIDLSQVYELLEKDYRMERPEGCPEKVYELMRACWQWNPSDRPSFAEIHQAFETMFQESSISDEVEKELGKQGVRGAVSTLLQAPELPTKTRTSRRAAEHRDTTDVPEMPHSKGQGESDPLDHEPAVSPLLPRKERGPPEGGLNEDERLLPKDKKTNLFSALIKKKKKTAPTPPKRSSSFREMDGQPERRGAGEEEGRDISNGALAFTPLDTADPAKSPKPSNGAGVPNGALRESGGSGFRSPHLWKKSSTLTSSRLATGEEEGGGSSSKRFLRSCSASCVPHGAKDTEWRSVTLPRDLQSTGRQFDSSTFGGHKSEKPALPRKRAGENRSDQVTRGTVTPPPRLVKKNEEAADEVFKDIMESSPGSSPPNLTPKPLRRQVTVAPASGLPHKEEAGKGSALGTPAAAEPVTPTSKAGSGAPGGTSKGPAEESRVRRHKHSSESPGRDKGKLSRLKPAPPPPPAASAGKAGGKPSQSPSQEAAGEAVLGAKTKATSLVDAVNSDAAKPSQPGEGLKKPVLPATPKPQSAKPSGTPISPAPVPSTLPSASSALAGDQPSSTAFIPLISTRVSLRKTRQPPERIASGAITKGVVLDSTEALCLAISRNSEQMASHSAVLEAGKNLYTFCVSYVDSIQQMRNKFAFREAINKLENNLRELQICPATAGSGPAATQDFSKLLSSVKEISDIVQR", "assay": "SelectScreen kinase profiling, ABL1", "format": "biochemical", "details": "read-out: Mean % inhibition at 10 μM, ABL1, 10 μM", "procedure,_shortened": "as §1"}, "[3]": {"system": "p-c-Met in MDA-MB-231/GFP tumors", "assay": "Western blot of p-c-Met in excised xenograft tumors", "format": "in vivo, athymic nude mice", "details": "10 mg/kg i.p., 3X/week, vs vehicle-treated control", "procedure,_shortened": "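Xenografts were MDA-MB-231/GFP cells in the mammary fat pad of female athymic nude mice, 5 per group. Test compound (i.p., 10 mg/kg, 3×/week) or vehicle (DMSO stock diluted in PBS/0.1% Tween 80) was given. At termination, tumors were excised, snap-frozen, homogenized and lysed. Lysates were immunoblotted for p-c-Met: SDS gels, PVDF, 5% BSA/TBST block, primary antibodies overnight at 4 °C, HRP secondaries, chemiluminescence.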"}, "[4]": {"system": "c-Met phosphorylation in MDA-MB-231 cells", "assay": "Western blot of c-Met phosphorylation in cells", "format": "cell-based, human", "details": "MDA-MB-231, Western blot, 72 h"}, "ERBB2 (HER2)": {"target": "ERBB2 (HER2) (Homo sapiens, UniProt P04626)", "sequence (P04626 23-1255)": "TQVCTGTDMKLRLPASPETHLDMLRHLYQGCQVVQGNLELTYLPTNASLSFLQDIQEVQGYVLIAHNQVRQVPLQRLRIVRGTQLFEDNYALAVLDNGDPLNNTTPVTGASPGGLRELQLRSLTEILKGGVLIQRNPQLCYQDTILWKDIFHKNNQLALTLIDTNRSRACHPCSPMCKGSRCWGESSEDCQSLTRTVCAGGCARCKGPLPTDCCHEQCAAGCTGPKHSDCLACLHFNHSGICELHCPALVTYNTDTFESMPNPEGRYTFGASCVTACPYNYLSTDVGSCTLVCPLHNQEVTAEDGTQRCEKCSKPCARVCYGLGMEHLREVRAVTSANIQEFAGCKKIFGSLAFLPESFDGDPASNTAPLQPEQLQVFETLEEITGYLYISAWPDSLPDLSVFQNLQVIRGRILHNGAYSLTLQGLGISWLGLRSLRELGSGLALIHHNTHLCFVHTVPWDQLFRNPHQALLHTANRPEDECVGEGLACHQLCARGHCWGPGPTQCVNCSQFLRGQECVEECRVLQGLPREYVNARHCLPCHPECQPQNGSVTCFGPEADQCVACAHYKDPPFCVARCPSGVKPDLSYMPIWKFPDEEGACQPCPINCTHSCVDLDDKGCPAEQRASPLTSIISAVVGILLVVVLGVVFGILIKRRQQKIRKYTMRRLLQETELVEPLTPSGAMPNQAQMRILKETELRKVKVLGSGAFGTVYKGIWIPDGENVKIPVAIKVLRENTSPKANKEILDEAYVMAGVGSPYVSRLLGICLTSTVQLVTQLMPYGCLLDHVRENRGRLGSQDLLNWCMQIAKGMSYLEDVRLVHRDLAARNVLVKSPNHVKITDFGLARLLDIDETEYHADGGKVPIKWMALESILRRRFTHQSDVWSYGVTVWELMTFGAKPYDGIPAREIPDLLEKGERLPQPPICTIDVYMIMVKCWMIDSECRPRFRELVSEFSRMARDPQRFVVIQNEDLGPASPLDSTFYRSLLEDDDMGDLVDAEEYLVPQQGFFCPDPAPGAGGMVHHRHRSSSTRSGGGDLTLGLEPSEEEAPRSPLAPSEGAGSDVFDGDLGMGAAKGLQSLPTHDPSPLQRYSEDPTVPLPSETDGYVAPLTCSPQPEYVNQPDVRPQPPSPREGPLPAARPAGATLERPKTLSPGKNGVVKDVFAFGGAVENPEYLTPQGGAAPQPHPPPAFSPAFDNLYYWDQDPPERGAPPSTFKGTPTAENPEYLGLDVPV", "assay": "SelectScreen kinase profiling, HER2", "format": "biochemical", "details": "read-out: Mean % inhibition at 10 μM, ERBB2 (HER2), 10 μM", "procedure,_shortened": "as §1"}, "IGF1R": {"target": "IGF1R (Homo sapiens, UniProt P08069)", "sequence (P08069 31-1367)": "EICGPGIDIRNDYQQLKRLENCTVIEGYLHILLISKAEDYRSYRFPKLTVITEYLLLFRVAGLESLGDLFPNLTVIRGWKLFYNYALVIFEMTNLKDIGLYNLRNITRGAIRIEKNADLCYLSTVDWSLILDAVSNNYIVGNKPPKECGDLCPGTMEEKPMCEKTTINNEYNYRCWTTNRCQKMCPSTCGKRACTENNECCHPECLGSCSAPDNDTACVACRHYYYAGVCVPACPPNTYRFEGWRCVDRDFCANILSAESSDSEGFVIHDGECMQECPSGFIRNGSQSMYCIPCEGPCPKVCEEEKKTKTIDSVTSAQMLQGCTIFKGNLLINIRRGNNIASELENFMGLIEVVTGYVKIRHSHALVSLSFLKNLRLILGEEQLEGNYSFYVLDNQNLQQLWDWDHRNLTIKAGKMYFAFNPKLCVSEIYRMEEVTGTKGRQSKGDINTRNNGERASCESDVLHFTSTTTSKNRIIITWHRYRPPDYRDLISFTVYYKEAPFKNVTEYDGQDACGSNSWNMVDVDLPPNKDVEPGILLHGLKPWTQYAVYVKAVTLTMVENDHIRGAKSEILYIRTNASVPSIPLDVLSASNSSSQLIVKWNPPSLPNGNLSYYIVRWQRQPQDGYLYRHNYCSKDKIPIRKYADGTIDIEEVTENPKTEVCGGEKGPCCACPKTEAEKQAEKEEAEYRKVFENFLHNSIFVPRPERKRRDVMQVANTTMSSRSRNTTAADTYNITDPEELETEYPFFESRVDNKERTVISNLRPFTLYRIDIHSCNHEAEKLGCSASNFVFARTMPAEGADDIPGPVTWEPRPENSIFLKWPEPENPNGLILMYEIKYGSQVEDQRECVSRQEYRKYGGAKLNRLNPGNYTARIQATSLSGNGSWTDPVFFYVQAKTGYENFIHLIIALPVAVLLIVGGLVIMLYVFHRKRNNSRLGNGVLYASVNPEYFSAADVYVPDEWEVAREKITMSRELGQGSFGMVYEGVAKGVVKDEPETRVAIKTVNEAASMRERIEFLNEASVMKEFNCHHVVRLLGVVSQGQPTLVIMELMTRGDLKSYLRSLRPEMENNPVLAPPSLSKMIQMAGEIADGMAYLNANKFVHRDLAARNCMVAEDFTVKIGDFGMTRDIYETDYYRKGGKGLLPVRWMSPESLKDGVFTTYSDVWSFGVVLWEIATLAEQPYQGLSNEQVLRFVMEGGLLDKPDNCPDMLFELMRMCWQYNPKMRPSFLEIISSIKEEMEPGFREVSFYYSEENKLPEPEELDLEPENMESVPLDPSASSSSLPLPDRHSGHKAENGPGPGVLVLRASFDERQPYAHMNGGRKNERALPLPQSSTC", "assay": "SelectScreen kinase profiling, IGF1R", "format": "biochemical", "details": "read-out: Mean % inhibition at 10 μM, IGF1R, 10 μM", "procedure,_shortened": "as §1"}, "[5]": {"system": "p-Akt, p-mTOR, p-FAK, paxillin, p-MAPK in MDA-MB-231 cells", "assay": "Western blot of c-Met downstream effectors in cells", "format": "cell-based, human", "details": "MDA-MB-231, Western blot", "procedure,_shortened": "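MDA-MB-231 cells were seeded at 5 × 10^5 per 100 mm dish, attached overnight, then treated with test compound or DMSO vehicle for 72 h in serum-reduced medium with 10 ng/ml HGF. Lysates (30 μg) were run on Tris/glycine/SDS gels and transferred to PVDF. Blots were blocked 2 h in 5% BSA/TBST, probed with primary antibodies overnight at 4 °C and HRP secondaries 1 h at rt, and detected by chemiluminescence.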"}},
  "data": [
    {"smiles": "C/C1=C\\[C@H](OC(=O)Nc2cc(C(F)(F)F)cc(C(F)(F)F)c2)C[C@](C)(O)/C=C/[C@H](C(C)C)CC/C(C)=C/CC1", "note": "[Compound 20, 6-O-[(N-(3,5-bis-(trifluoromethyl)phenyl)carbamoyl)]-(1S,2E,4S,7E,11E)-2,7,11-cembratriene-4,6-diol]", "values": [
      {"measurement": "cellular death at effective doses", "setting": "[1]", "value": "didn’t induce a significant cellular death"},
      {"measurement": "inhibition at 10 µM", "setting": "MST1R (RON)", "value": "30 to 35", "unit": "%"},
      {"measurement": "LDH release (necrosis marker)", "setting": "MDA-MB-231 cells", "value": "minimal"},
      {"measurement": "average body weight difference between treatment and vehicle groups", "setting": "[2]", "value": "non-significant"},
      {"measurement": "inhibition at 10 µM", "setting": "ABL1", "value": "30 to 35", "unit": "%"},
      {"measurement": "level of p-c-Met in excised tumors", "setting": "[3]", "value": "significant decrease"},
      {"measurement": "effect on p-Met (phosphorylated c-Met) level", "setting": "[4]", "value": "significant concentration-dependent downregulation"},
      {"measurement": "inhibition at 10 µM", "setting": "ERBB2 (HER2)", "value": 23, "unit": "%"},
      {"measurement": "inhibition at 10 µM", "setting": "IGF1R", "value": "30 to 35", "unit": "%"},
      {"measurement": "levels of p-Akt, p-mTOR and p-FAK", "setting": "[5]", "value": "significant reductions"},
      {"measurement": "paxillin phosphorylation", "setting": "[5]", "value": "phosphorylation reduction"},
      {"measurement": "p-MAPK level", "setting": "[5]; compared to untreated cells", "value": "dose-dependent downregulation"}
    ]}
  ]
}
